Inhibition, inhibition in vivo and ED50 data for 16 compounds are collected here from ChEMBL document CHEMBL1122590, “Dibenz[b,e]oxepinalkanoic acids as nonsteroidal antiinflammatory agents. 4. Synthesis and evaluation of 4-(4,10-dihydro-10-oxothieno[3,2-c] [1]benzoxepin-8-yl)butanol and -butyric acid and related derivatives” (1984).

Usually Inhibition stands for the drop in the measured response relative to a control, in per cent. Read a low Inhibition as a weak effect. As usually defined, the inhibition in vivo is the change of the read-out against control, counted positive when it falls. Higher therefore signals a response far below the control. The term ED50 denotes the midpoint of the dose-response relation. Read a high ED50 as a need for a large dose.

Test [1] has as its system Rattus norvegicus. The test is described as follows: Ability to inhibit Carrageenan-induced paw edema in rat administered per orally. The settings on record: for ED50: po. Type of test: functional. The method, boiled down: (§1)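 Male Wistar rats, 130-200 g, groups of 7-10, fasted overnight with water available. Oral dosing in 10 mL/kg of aqueous Tween 80 suspension (oils in emulphor/alcohol/water 1:1:8) at 1, 2 and/or 4 h before subplantar injection of 0.1 mL of 1% carrageenan into left hind paw. Paw volume by mercury displacement at 0 and 3 h; % edema inhibition vs vehicle; ED50 by linear regression from at least three doses.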

Test [2] concerns Mus musculus. The test is described as follows: Ability to inhibit phenylquinone induced writhing in mouse at dose 25 mg/Kg administered per orally. The settings on record: po.
Test [3] has as its system Rattus norvegicus. The test can be described thus: Ability to inhibit Carrageenan-induced paw edema in rat at dose 20 mg/Kg administered per orally. The test is classed as functional. The settings on record: po. The method, boiled down:
as §1
Background: Carrageenan injected into the paw causes an acute inflammation.

The test system of test [4] is Mus musculus. The test can be described thus: Ability to inhibit phenylquinone induced writhing in mouse administered per orally. The settings on record: po.
Test [5] relates to Rattus norvegicus. The test can be described thus: Ability to inhibit Carrageenan-induced paw edema in rat at a dose of 20 mg/kg administered per orally. The test is classed as functional. The conditions noted are these: route oral. The method, boiled down:
as §1

For test [6], the system named is Rattus norvegicus. The test is described as follows: Ability to inhibit gastric irritation in rat administered per orally. The test is classed as functional. The conditions noted are these: Stomach, po. Put shortly:
(§2)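 Groups of 10 male Wistar rats, 150-175 g, fasted 48 h with water available, dosed orally (10 mL/kg vehicle as Tween 80 suspension or emulphor/alcohol/water). Time course: sacrifice at 3, 5 and 7 h. Stomachs and intestines examined; any erosion, ulcer or perforation scored ulcerogenic. Four doses at peak time; ED50 = dose giving irritation in 50% of animals, by linear regression.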

For test [7], the system named is Rattus norvegicus. The test is described as follows: Ability to inhibit Carrageenan-induced paw edema in rat administered perorally. The test is classed as functional. The settings on record: po. The method, boiled down: as §1
Test [8] concerns Mus musculus. The test is described as follows: Ability to inhibit phenylquinone induced writhing in mouse administered perorally. The conditions noted are these: po. A general note: An intraperitoneal irritant provokes the stretching counted in writhing tests.
Test [9] concerns Mus musculus. The test is described as follows: Ability to inhibit phenylquinone induced writhing, in mouse at dose 25 mg/Kg administered per orally. The settings on record: po.
The subject of test [10] is Rattus norvegicus. The test can be described thus: Ability to inhibit gastric irritation in rat at dose 400 mg/Kg administered per orally. The test is classed as functional. The settings on record: Stomach, po. The method, boiled down: as §2
The test system of test [11] is Rattus norvegicus. The test is described as follows: Ability to inhibit gastric irritation in rat administered perorally. The test is classed as functional. The conditions noted are these: Stomach, po. The method, boiled down: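 Male Wistar rats, 150-175 g, groups of 10, fasted 48 h (water ad libitum), dosed orally (10 mL/kg) as aqueous Tween 80 suspension or emulphor/alcohol/water (1:1:8) for oils; controls got vehicle. Time response: sacrificed at 3, 5 and 7 h. Dose-response at peak time with four doses. Stomach and intestine lesions (erosion, ulcer, perforation) scored. ED50 is the dose irritating 50% of rats, by linear regression; otherwise % at stated dose.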

The compound `O=C(O)CCCc1ccc2c(c1)C(=O)c1sccc1CO2` came in with an Inhibition with Rattus norvegicus [1] of 38%. Besides, in the test on Mus musculus [2], the inhibition in vivo at 25 mg/kg was found to be 94%.

As to `O=C1c2cc(CCO)ccc2OCc2ccsc21`, the inhibition in vivo at 20 mg/kg with Rattus norvegicus [3] worked out at 62%. Moreover, the ED50 with Mus musculus [4] was found to be 19.7 mg/kg.

Compound `COC(=O)CCCc1ccc2c(c1)C(=O)c1sccc1CO2` gave an ED50 in the test on Mus musculus [4] of 10.8 mg/kg.

Consider `COC(=O)COC(=O)Cc1ccc2c(c1)C(=O)c1sccc1CO2`, for which, in the test on Rattus norvegicus [5], the inhibition in vivo at 20 mg/kg was determined as 43%. This compound came in with an ED50 in the test with Mus musculus [4] of 1.5 mg/kg.

In the case of `CCOC(=O)CCCc1ccc2c(c1)C(=O)c1sccc1CO2`, the inhibition in vivo at 20 mg/kg in the test on Rattus norvegicus [5] is 40%. The 50% effect level in the test with Mus musculus [4] (ED50) was put at a dose of 8.2 mg/kg.

Compound `CC(=O)OCCCCc1ccc2c(c1)C(=O)c1sccc1CO2` came in with an inhibition in vivo at 20 mg/kg in the test with Rattus norvegicus [3] of 38%. In addition, the ED50 in the test on Mus musculus [4] was 5.8 mg/kg.

The compound `CC1(C)COC(Cc2ccc3c(c2)C(=O)c2sccc2CO3)=N1` yielded an inhibition in vivo at 20 mg/kg in the test with Rattus norvegicus [3] of 49%. The same compound registered an ED50 with Mus musculus [4] of 7.2 mg/kg.

In the case of `O=C(O)Cc1ccc2c(c1)C(=O)c1sccc1CO2`, the ED50 stood at 3.4 mg/kg in the test on Rattus norvegicus [1], 33.7 mg/kg in the test on Rattus norvegicus [6] and 3.1 mg/kg in the test on Mus musculus [4].

`O=C1c2cc(CCCCOC(=O)C(F)(F)F)ccc2OCc2ccsc21`: the ED50 is 16.5 mg/kg in the test with Rattus norvegicus [7] and 9.1 mg/kg in the test on Mus musculus [8].

In turn, `CC(C)OC(=O)CCCc1ccc2c(c1)C(=O)c1sccc1CO2` displayed an inhibition in vivo at 20 mg/kg in the test on Rattus norvegicus [5] of 44%. In addition, the ED50 in the test on Mus musculus [4] stood at 8.5 mg/kg.

Regarding `CC(=O)OCCc1ccc2c(c1)C(=O)c1sccc1CO2`, the values for the ED50 in the test on Rattus norvegicus [1] and in the test on Rattus norvegicus [6] were 11.4 mg/kg and 175 mg/kg, respectively. This compound also had an inhibition in vivo at 25 mg/kg in the test with Mus musculus [9] of 52%.

For the compound `CCC(=O)OCCc1ccc2c(c1)C(=O)c1sccc1CO2`, testing at 20 mg/kg with Rattus norvegicus [3] gave an inhibition in vivo of 35%. Besides, the inhibition in vivo at 25 mg/kg in the test on Mus musculus [9] was determined as 22%.

In the case of `CC(C)(CO)NC(=O)Cc1ccc2c(c1)C(=O)c1sccc1CO2`, the inhibition in vivo at 20 mg/kg in the test on Rattus norvegicus [3] was 21%. In the test with Mus musculus [9], this compound had an inhibition in vivo at 25 mg/kg of 19%.

Take `O=C1c2cc(CCCCO)ccc2OCc2ccsc21`: the ED50 is 8.6 mg/kg in the test on Rattus norvegicus [1] and 7.4 mg/kg in the test with Mus musculus [4]. The inhibition in vivo at 400 mg/kg in the test on Rattus norvegicus [10] amounted to 40%.

In turn, `CC(C)(C)OC(=O)CCCc1ccc2c(c1)C(=O)c1sccc1CO2` displayed an inhibition in vivo at 20 mg/kg in the test on Rattus norvegicus [5] of 49%. In the test with Mus musculus [9], this compound returned an inhibition in vivo at 25 mg/kg of 93%.

For `COc1ccc2c(c1)c(CC(=O)O)c(C)n2C(=O)c1ccc(Cl)cc1` [INDOMETHACIN], the ED50 in the test with Rattus norvegicus [7] came out at 4.4 mg/kg; with Rattus norvegicus [11] it was 1.8 mg/kg; with Mus musculus [8], 0.7 mg/kg.
